Data reported in ChEMBL document CHEMBL3632461 (J Med Chem, 2015).

What was measured:
Cytochrome P450 1A2 [1] = molecular target: T1, Cytochrome P450 1A2 (Homo sapiens, UniProt P05177); test: Time-dependent inhibition of CYP1A2 in human liver microsomes; assay type: ADME
T1 sequence (P05177 whole entry): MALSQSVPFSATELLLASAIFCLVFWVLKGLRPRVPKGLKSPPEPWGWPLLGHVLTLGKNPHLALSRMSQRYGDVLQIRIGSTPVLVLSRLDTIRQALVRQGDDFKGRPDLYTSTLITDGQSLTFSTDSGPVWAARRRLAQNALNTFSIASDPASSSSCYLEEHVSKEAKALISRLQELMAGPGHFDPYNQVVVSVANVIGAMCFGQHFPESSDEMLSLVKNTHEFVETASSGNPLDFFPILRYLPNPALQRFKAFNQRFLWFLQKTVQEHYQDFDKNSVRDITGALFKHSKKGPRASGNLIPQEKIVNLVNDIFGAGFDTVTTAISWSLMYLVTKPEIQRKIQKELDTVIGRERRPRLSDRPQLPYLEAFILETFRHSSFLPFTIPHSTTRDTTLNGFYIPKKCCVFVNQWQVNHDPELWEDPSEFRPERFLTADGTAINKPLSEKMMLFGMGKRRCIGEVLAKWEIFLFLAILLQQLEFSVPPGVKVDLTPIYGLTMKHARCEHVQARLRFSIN
In short: (§1)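 Time- and concentration-dependent CYP inhibition assessed by an IC₅₀ shift assay in human liver microsomes.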

[2] = Fraction unbound in rat plasma at 2 uM by equilibrium dialysis method; assay type: ADME, cell-free
In short: (§2)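 Compound at 2 μM in mouse, rat, dog, monkey or human plasma; unbound fraction measured by equilibrium dialysis and reported as a mean.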

Cytochrome P450 2D6 = Cytochrome P450 2D6 (Homo sapiens, UniProt P10635); test: Time-dependent inhibition of CYP2D6 in human liver microsomes; assay type: ADME; in short: as §1
Cytochrome P450 2C19 = Cytochrome P450 2C19 (Homo sapiens, UniProt P33261); test: Reversible inhibition of CYP2C19 (S)-Mephenytoin 4'-hydroxylase activity in human liver microsomes by LC-MS/MS analysis; assay type: ADME
In short: (§3)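 Reversible inhibition of the major CYP enzymes tested in human liver microsomes using established protocols.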

Cytochrome P450 1A2 [3] = molecular target: T1, Cytochrome P450 1A2; test: Reversible inhibition of CYP1A2 phenacetin O-deethylase activity in human liver microsomes by LC-MS/MS analysis; assay type: ADME; in short: as §3
[4] = Drug excretion in cynomolgus monkey urine at 1 mg/kg, iv; assay type: ADME, organism-based, Macaca fascicularis; conditions: read-out: Drug excretion
In short: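 Male animals (beagle dogs 12 kg, Wistar-Han rats 250 g, cynomolgus monkeys 7 kg), fasted overnight and fed 1.0 or 2.0 h after dosing, water ad libitum. Dosed iv at 1 mg/kg in saline or 12% sulfobutyl ether β-cyclodextrin. Fraction of the iv dose excreted unchanged in urine.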

Hepatocyte = test: Metabolic stability in cryopreserved human hepatocytes assessed as GSH adduct formation; assay type: ADME, cell-based
In short: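 Incubation in NADPH-supplemented human liver microsomes or cryopreserved human hepatocytes, examined for glutathione adduct formation.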

Cytochrome P450 2B6 = molecular target: T2, Cytochrome P450 2B6 (Homo sapiens, UniProt P20813); test: Time-dependent inhibition of CYP2B6 in human liver microsomes; assay type: ADME; in short: as §1
T2 sequence (P20813 whole entry): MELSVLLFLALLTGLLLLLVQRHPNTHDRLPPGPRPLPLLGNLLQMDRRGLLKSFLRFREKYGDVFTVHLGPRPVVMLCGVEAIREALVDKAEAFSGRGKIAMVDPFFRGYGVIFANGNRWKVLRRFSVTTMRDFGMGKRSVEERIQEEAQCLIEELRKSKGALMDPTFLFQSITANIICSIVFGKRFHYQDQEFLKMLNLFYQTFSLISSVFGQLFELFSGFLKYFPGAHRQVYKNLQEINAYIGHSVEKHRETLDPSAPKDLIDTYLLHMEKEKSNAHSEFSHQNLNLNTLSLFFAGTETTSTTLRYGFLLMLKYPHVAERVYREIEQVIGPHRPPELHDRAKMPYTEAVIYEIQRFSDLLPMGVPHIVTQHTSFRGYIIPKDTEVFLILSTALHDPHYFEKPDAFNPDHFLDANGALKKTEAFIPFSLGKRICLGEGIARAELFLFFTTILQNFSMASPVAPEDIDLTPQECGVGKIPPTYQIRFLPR

[5] = Fraction unbound in human plasma at 2 uM by equilibrium dialysis method; assay type: ADME, cell-free; in short: as §2
[6] = Fraction unbound in mouse plasma at 2 uM by equilibrium dialysis method; assay type: ADME, cell-free; in short: as §2

Chain of Cytochrome P450 2C19 (P33261 whole entry): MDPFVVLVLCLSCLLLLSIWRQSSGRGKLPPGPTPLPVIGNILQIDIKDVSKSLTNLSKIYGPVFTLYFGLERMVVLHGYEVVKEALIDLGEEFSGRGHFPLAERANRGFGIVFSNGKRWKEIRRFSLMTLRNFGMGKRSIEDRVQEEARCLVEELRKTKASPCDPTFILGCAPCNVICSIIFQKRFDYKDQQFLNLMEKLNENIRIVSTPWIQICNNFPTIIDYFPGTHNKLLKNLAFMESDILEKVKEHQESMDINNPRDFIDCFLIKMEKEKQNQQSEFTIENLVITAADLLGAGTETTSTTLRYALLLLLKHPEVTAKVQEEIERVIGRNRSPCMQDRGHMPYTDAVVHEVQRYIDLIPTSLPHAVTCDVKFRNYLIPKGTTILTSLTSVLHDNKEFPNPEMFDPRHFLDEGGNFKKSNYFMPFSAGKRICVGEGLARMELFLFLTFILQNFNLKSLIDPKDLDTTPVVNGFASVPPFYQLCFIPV
Chain of Cytochrome P450 2D6 (P10635 whole entry): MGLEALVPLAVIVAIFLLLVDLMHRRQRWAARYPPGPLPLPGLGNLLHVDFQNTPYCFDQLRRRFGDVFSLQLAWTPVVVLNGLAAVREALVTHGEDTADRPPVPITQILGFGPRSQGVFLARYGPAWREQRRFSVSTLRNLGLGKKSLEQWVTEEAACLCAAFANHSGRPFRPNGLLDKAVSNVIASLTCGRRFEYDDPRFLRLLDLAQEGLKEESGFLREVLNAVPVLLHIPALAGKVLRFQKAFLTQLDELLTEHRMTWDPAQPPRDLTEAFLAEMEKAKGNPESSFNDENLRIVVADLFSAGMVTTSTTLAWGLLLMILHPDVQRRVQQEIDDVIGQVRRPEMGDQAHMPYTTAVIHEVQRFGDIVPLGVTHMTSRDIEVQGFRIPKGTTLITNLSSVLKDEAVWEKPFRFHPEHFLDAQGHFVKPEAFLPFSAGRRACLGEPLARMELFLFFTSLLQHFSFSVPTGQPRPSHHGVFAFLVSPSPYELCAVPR

For `COc1ccc(Cl)cc1-c1cc(=O)[nH]c(=S)n1CC(N)=O` [PF-06282999], which IC50 (Cytochrome P450 1A2 [1]) is on record?
Its IC50 is > 100 µM.

And the fraction unbound at 2 µM [2]?
Its fraction unbound at 2 µM is 0.447.

And the IC50 (Cytochrome P450 2D6)?
The IC50 was > 100 µM.

What about the IC50 (Cytochrome P450 2C19) of the same compound?
The IC50 was > 100 µM.

And the IC50 (Cytochrome P450 1A2 [3])?
Its IC50 is > 100 µM.

And the dose excreted [4]?
The dose excreted was 26%.

What about the Stability (Hepatocyte) of the same compound?
The Stability was “Stable”.

What about the IC50 (Cytochrome P450 2B6) of the same compound?
Its IC50 is > 100 µM.

What about the fraction unbound at 2 µM [5] of the same compound?
Its fraction unbound at 2 µM is 0.376.

And the fraction unbound at 2 µM [6]?
Its fraction unbound at 2 µM is 0.451.
